# Measurements collected from several papers.
# Protocols differ between the studies behind these lines.
# Target: Serine/threonine-protein kinase Nek5 (NEK5, Homo sapiens, UniProt Q6P3R8)
# Residues used in one study (Q6P3R8 1-708): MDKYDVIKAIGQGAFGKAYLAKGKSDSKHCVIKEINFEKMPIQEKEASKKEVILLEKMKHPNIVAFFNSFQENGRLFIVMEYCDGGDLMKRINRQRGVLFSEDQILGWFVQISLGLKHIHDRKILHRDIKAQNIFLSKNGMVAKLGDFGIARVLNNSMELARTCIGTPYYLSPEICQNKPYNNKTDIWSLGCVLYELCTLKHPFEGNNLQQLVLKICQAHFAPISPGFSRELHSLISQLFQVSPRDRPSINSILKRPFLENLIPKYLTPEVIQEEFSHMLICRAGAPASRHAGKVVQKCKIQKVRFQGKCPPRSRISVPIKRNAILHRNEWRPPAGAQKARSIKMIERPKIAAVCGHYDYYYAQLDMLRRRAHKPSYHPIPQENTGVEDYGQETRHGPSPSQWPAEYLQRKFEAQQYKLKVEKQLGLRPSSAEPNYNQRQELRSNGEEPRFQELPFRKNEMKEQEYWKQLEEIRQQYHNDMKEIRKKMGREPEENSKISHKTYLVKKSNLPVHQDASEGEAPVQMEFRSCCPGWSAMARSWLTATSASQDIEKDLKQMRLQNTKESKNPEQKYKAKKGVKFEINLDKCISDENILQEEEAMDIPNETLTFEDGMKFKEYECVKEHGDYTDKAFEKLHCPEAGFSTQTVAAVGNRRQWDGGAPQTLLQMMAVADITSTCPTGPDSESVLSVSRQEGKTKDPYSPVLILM
Compound,observed,technique,tested at,remaining binding
N[C@@H]1CCN(c2nccc(-c3cnn4ncccc34)n2)C1,binding,,1 µM,100%
CC(=O)N1CCC(c2ccc(C(=O)NC(=N)N)cc2C(F)(F)F)CC1,cell-free assay,competition with immobilised ligand,1 µM,100%
CN(c1nccc(-c2cnn3ncccc23)n1)C1CC1,binding,,1 µM,100%
Nc1ncc2c(n1)-c1c([nH]c3ccc(C#CC4CC4)cc13)CCCC2,binding,competition with immobilised ligand,1 µM,100%
F[C@@H]1CCN(c2nccc(-c3cnn4ncccc34)n2)C1,binding,,1 µM,100%
c1cncc(-c2cccc(Nc3nccc(NC4CCCCC4)n3)c2)c1,binding,competition with immobilised ligand,10 µM,49%
c1cnn2ncc(-c3ccnc(N4CCC45COC5)n3)c2c1,binding,,1 µM,97%
C=CC(=O)N1CCC(C(=O)NCC(=O)N2CCN(c3nc(-c4cnc(N)nc4C(F)F)nc(N4CCOCC4)n3)CC2)CC1,binding,competition with immobilised ligand,1 µM,100%
Cc1noc([C@H]2C[C@@H](c3ccc(C(F)(F)F)cc3)CN(C(=O)N3CCS(=O)(=O)C3)C2)n1,cell-free assay,competition with immobilised ligand,1 µM,100%
Cc1cnn2ncc(-c3ccnc(N(C)C)n3)c2c1,binding,,1 µM,100%
O=C(c1ccc(Nc2nccc(-c3cc4ccccc4s3)n2)cc1)N1CCC(N2CCCC2)CC1,binding,competition with immobilised ligand,1 µM,15%
C[C@@H]1CCN(c2nccc(-c3cnn4ncccc34)n2)C1,binding,,1 µM,100%
FC(F)(F)c1ccc2c(c1)nc(-c1cccnc1)n2C1CC1,cell-free assay,competition with immobilised ligand,1 µM,100%
O=C(NCCCN1CCOCC1)c1ccc(Nc2ncc(Cl)c(-c3ccc(Cl)s3)n2)cc1,binding,competition with immobilised ligand,1 µM,0%
C[C@@H](c1cccc(C#N)c1)n1cc(Cl)cc(C(N)=O)c1=N,cell-free assay,competition with immobilised ligand,1 µM,100%
O=C(c1ccc(Nc2ncc(Cl)c(-c3ccc(Cl)s3)n2)cc1)N1CCC(N2CCCC2)CC1,binding,competition with immobilised ligand,1 µM,0%
O=C(Nc1c[nH]nc1C(=O)NC1CCNCC1)c1cc(F)cc(F)c1,binding,competition with immobilised ligand,1 µM,95%
COc1ccc2c(O[C@@H]3C[C@H]4C(=O)N[C@]5(C(=O)O)CC5/C=C\CCCCC[C@H](NC(=O)OC5CCCC5)C(=O)N4C3)cc(-c3csc(NC(=O)C(C)C)n3)nc2c1C (stereo partly drawn),cell-free assay,competition with immobilised ligand,1 µM,98%
COc1cnc(Nc2cccc(S(N)(=O)=O)c2)nc1N1CCN(c2ccccc2)CC1,binding,competition with immobilised ligand,1 µM,42%
C[C@H](NC(=O)c1cnc2n1[C@](C)(Cc1ccc(C#N)cc1)C(=O)N2c1cc(Cl)c(F)c(Cl)c1)C(=O)NC1(c2ccccn2)CC1,cell-free assay,competition with immobilised ligand,1 µM,100%
FC(F)(F)Oc1cccc(-c2cnc3ccc(-c4ccncc4)nn23)c1,cell-free assay,competition with immobilised ligand,5 µM,74%
